Screening results as filed in PubChem.
TbMetRS inhib: blocks T. brucei methionyl-tRNA synthetase activity | purified T. brucei MetRS, ATP depletion, Kinase-Glo luminescence | inhibition, % at 11.9 µM | 0.4% of 360,000 active | AID 624268;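 active means inhibition above a per-plate cutoff of the control wells' mean inhibition plus 3 SD, cut at about 5.5% in these data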;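 further: 0% = DMSO wells median and 100% = median of wells with control inhibitor compound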
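technique = Kinase-Glo luminescence, ATP depletion format | system = purified MetRS (methionyl-tRNA synthetase) enzyme from Trypanosoma brucei | timing = 15 min preincubation, 2 h reaction, all 25 °C | evaluation = percent inhibition versus plate control medians | dosing = single dose, 11.9 µM final nominal, 0.9% final DMSO | also added = substrates ATP, L-methionine and bulk Escherichia coli tRNA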
PG9 binder: PG9 antibody binding by small molecule. AID 624416. 0.43% of 360,000 active. inhibition, % at 6.7 µM. TR-FRET gp120-PG9 antibody binding; in the data active means inhibition above about 8.5%
Rev-erbA mod: modulators of human Rev-erb alpha DNA binding; Rev-erbα–FITC-DNA binding, fluorescence polarization, 90 min; activity, % at 10 µM; 0.79% of 370,000 active; AID 1259318;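 active means activity above about 14%, limit read from the data; passing the limit was not always enough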;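 further: 0% = DMSO wells with 35 nM protein and 100% = DMSO wells with 750 nM protein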
Target sequence (P20393 whole entry, looked up): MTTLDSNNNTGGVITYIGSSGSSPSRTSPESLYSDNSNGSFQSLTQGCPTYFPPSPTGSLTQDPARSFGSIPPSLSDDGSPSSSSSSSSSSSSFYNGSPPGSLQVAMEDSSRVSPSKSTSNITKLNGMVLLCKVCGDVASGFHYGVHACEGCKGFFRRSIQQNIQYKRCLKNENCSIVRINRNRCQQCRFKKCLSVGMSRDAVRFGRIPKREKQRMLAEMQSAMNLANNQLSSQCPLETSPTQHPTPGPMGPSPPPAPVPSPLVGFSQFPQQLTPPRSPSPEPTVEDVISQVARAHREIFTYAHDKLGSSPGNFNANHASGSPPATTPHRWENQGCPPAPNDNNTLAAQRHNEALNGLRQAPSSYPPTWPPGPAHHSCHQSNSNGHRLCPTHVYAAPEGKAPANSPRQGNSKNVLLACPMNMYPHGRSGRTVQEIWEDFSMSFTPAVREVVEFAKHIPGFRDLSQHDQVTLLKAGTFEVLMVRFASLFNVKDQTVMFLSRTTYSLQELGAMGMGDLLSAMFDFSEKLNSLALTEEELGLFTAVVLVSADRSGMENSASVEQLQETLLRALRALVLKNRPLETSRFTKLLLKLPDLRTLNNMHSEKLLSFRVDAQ
Rin1 Abl inh: human Rin1-Abl interaction inhibition; P00519+Q13671; TR-FRET Rin1/Abl binding, biochemical; inhibition, % at 7.35 µM; 0.4% of 360,000 active; in the data active means inhibition above about 5%, passing the limit was not always enough
Active calls of the source: *; / = no result shown. Sampled rows, rich in hits. Any-hit rate of the full collection: about 1.8%.

SMILES	TbMetRS inhib	PG9 binder	Rev-erbA mod	Rin1 Abl inh
Cc1cccc(NC(=O)c2ccc(Cn3cc(C(F)(F)F)ccc3=O)cc2)c1	-0.3	-3.7	-4.7	0.4
COc1cccc(CN(C)C[C@@H]2OCc3cnnn3CCCC(=O)N([C@@H](C)CO)C[C@H]2C)c1	-0.9	0.3	2.3	-1.9
CCOC(=O)N1CCC(NC(=O)CCC(=O)N2CCOc3ccccc32)CC1	0.4	15.3*	-8.1	0.0
C=C[C@@H]1c2cc(C)ccc2N(S(=O)(=O)c2ccc(C)cc2)[C@H](c2ccc(OC(C)=O)cc2)C1(C#N)C#N	-0.4	-1.3	-4.3	-1.2
COc1ccc2c(-c3ccccc3)cc(SCC(N)=O)nc2c1	-0.8	2.1	1.8	-4.0
O=C1c2cccc3cccc(c23)C(=O)C1(O)O	0.8	-4.7	3.4	14.4*
CCCCCc1c(C)nc(Nc2ccccc2)[nH]c1=O	7.8*	2.3	3.7	-1.7
CN(C)c1ncc(C2=C(Cl)C(=O)C(N3CCCC3)=C(Cl)C2=O)s1	-0.5	7.3	-27.3	10.6*
O=C(O)C1Nc2c(O)cccc2C2C=CCC12 (configuration not stated)	0.1	-3.0	-42.2	20.5*
Cc1ccc(C)c(NC(=O)C2CCCN2S(=O)(=O)c2cccnc2)c1 (configuration not stated)	/	/	0.4	/
COC(=O)[C@]12C[C@H](CC(=O)N3CCOCC3)C(=O)N(Cc3ccccc3)C1=C[C@H](C1CCCC1)O[C@@H]2C	/	0.2	-1.7	/
Cc1cccc(NC(=O)CCC(=O)OCc2ccc(Br)cc2)c1	0.4	-1.8	-1.9	-1.8
CC(=O)c1cn(CC(=O)Nc2ccc(C)c(C)c2)c2ccccc12	-0.3	8.4	9.5	-5.0
O=C(Cn1ncc2c1-c1ccccc1OC2)Nc1ccc(S(=O)(=O)N2CCCCC2)cc1	-0.2	0.2	3.9	12.4*
O=C(Cn1nc(-c2ccccc2F)ccc1=O)Nc1ccc(S(=O)(=O)N2CCCCCC2)cc1	0.2	-0.3	5.3	-2.7
CC1OC(CC(=O)O)CC2=C1C(=O)c1c(O)cccc1C2=O (configuration not stated)	-0.1	12.7*	-1.9	4.0
O=C(N/N=C\c1ccc(-c2ccccc2[N+](=O)[O-])o1)C1COc2cc3ccccc3cc2O1 (configuration not stated)	10.4*	-0.4	7.5	1.7
CC(=O)Nc1ccc(-c2ccnc3c2CC(C(=O)Nc2cccc(N(C)C)c2)O3)cc1 (configuration not stated)	-0.3	-6.1	2.2	-0.8
CCc1ccc(S(=O)(=O)N2CC(=O)Nc3ccccc32)cc1	-1.1	-0.2	0.7	1.7
Cc1ccccc1C(=O)NC1CCCCN(Cc2cccc(C(F)(F)F)c2)C1=O (configuration not stated)	/	/	1.1	/
COc1cc(/C=C2/C(=O)N(c3ccc(Br)cc3)N=C2C)cc(OC)c1OC	3.2	/	/	15.4*
C[C@H]1[C@@H](OC(=O)Nc2ccc(Cl)cc2)CC[C@@]23CCCN2C(=O)CCC[C@@H]13	/	/	-0.2	/
O=C(Nc1ccccc1O)c1cccc(S(=O)(=O)Nc2ccccc2O)c1	6.3*	-0.6	5.4	3.4
O=c1ccn(C2CC(O)C(COC(c3ccccc3)(c3ccccc3)c3ccccc3)O2)c(=O)[nH]1 (configuration not stated)	/	-1.8	-2.5	/
COc1ccc(/C=N/NC(=O)c2ccc(C)cc2)cc1CN1CCN(c2ccc(F)cc2)CC1	0.4	/	-1.9	-1.2
SMILES	TbMetRS inhib	PG9 binder	Rev-erbA mod	Rin1 Abl inh
O=c1oc2c(O)c(O)cc3c(=O)oc4c(O)c(O)cc1c4c23	0.1	/	-46.5	60.5*
COC(=O)CN1C(=S)N(Cc2ccccc2)C(=O)C1CC(=O)Nc1ccc(Br)cc1 (configuration not stated)	64.2*	1.1	10.9	0.3
Cc1ccccc1OCc1nc2ccc(S(=O)(=O)N3CCOCC3)cc2[nH]1	1.0	-0.3	-3.3	-4.3
O=C(NCC(c1ccccc1)c1ccccc1)[C@H](Cc1c[nH]c2ccccc12)NC1(C(=O)NC2CCCCC2)CCCCCC1	/	/	-3.3	/
Cc1ccc(S(=O)(=O)NNC(=O)c2cc3cc4ccccc4nc3s2)cc1	8.3*	-1.3	2.1	-2.7
O=C(O)C1Nc2ccc(Br)cc2C2C=CCC12 (configuration not stated)	-0.2	/	/	6.2*
O=C(N/N=C/c1ccc(O)c(O)c1O)/C(=C/c1ccc([N+](=O)[O-])cc1)NC(=O)c1ccccc1	12.3*	-0.4	1.6	15.2*
CC1CCC2(CCC(=O)N2CCCOC(=O)Nc2cccc(C(F)(F)F)c2)CC1 (configuration not stated)	/	/	3.0	/
